Legend:
Type in all cases: functional
Staphylococcus aureus [1] = experiment: Antibacterial activity against Staphylococcus aureus RN4220 assessed as growth inhibition at 75 ug/ml after 16 hrs by spectrophotometric analysis; conditions: RN4220, 16 h, read-out: GI
Method in brief: (§1)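 Growth inhibition read as OD600 on 300 µL culture samples, with untreated control cultures taken as maximum growth. Percent inhibition = (OD600 control − OD600 treated) × 100 / OD600 control. Parent antibiotics and their conjugates were run in parallel at three concentrations per compound, in biological duplicate.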

Staphylococcus aureus [2] = experiment: Antibacterial activity against Staphylococcus aureus RN4220 assessed as growth inhibition at 150 ug/ml after 16 hrs by spectrophotometric analysis; conditions: RN4220, 16 h, read-out: GI; method in brief: as §1
Escherichia coli [3] = experiment: Antibacterial activity against Escherichia coli DH5alpha assessed as growth inhibition at 50 ug/ml after 16 hrs by spectrophotometric method; conditions: DH5[alpha], read-out: GI; method in brief: as §1
Escherichia coli [4] = experiment: Antibacterial activity against Escherichia coli DH5alpha assessed as growth inhibition at 75 ug/ml after 16 hrs by spectrophotometric method; conditions: DH5[alpha], read-out: GI; method in brief: as §1
Staphylococcus aureus [5] = experiment: Antibacterial activity against Staphylococcus aureus RN4220 assessed as growth inhibition at 300 ug/ml after 16 hrs by spectrophotometric analysis; conditions: RN4220, 16 h, read-out: GI; method in brief: as §1
Escherichia coli [6] = experiment: Antibacterial activity against Escherichia coli DH5alpha assessed as growth inhibition at 100 ug/ml after 16 hrs by spectrophotometric method; conditions: DH5[alpha], read-out: GI; method in brief: as §1
Staphylococcus aureus [7] = experiment: Antibacterial activity against Staphylococcus aureus RN4220 assessed as growth inhibition at 120 ug/ml after 16 hrs by spectrophotometric analysis; conditions: RN4220, 16 h, read-out: GI; method in brief: as §1
Staphylococcus aureus [8] = experiment: Antibacterial activity against Staphylococcus aureus RN4220 assessed as growth inhibition at 240 ug/ml after 16 hrs by spectrophotometric analysis; conditions: RN4220, 16 h, read-out: GI; method in brief: as §1
Staphylococcus aureus [9] = experiment: Antibacterial activity against Staphylococcus aureus RN4220 assessed as growth inhibition at 60 ug/ml after 16 hrs by spectrophotometric analysis; conditions: RN4220, 16 h, read-out: GI; method in brief: as §1
Escherichia coli [10] = experiment: Antibacterial activity against Escherichia coli DH5alpha assessed as growth inhibition at 40 ug/ml after 16 hrs by spectrophotometric method; conditions: DH5[alpha], read-out: GI; method in brief: as §1
Staphylococcus aureus [11] = experiment: Antibacterial activity against Staphylococcus aureus RN4220 assessed as growth inhibition at 30 ug/ml after 16 hrs by spectrophotometric analysis; conditions: RN4220, 16 h, read-out: GI; method in brief: as §1
Escherichia coli [12] = experiment: Antibacterial activity against Escherichia coli DH5alpha assessed as growth inhibition at 0.75 ug/ml after 16 hrs by spectrophotometric method; conditions: DH5[alpha], read-out: GI; method in brief: as §1
Bacillus subtilis [13] = experiment: Antibacterial activity against Bacillus subtilis 168 assessed as growth inhibition at 20 ug/ml after 16 hrs by spectrophotometric analysis; conditions: subsp. subtilis str. 168, 16 h, read-out: GI; method in brief: as §1
Escherichia coli [14] = experiment: Antibacterial activity against Escherichia coli DH5alpha assessed as growth inhibition at 3 ug/ml after 16 hrs by spectrophotometric method; conditions: DH5[alpha], read-out: GI; method in brief: as §1
Pseudomonas aeruginosa [15] = experiment: Antibacterial activity against Pseudomonas aeruginosa PAO1 assessed as growth inhibition at 40 ug/ml after 16 hrs by spectrophotometric analysis; conditions: PAO1, 16 h, read-out: GI; method in brief: as §1
Bacillus subtilis [16] = experiment: Antibacterial activity against Bacillus subtilis 168 assessed as growth inhibition at 10 ug/ml after 16 hrs by spectrophotometric analysis; conditions: subsp. subtilis str. 168, 16 h, read-out: GI; method in brief: as §1
Pseudomonas aeruginosa [17] = experiment: Antibacterial activity against Pseudomonas aeruginosa PAO1 assessed as growth inhibition at 20 ug/ml after 16 hrs by spectrophotometric analysis; conditions: PAO1, 16 h, read-out: GI; method in brief: as §1
Escherichia coli [18] = experiment: Antibacterial activity against Escherichia coli DH5alpha assessed as growth inhibition at 1.5 ug/ml after 16 hrs by spectrophotometric method; conditions: DH5[alpha], read-out: GI; method in brief: as §1
Bacillus subtilis [19] = experiment: Antibacterial activity against Bacillus subtilis 168 assessed as growth inhibition at 5 ug/ml after 16 hrs by spectrophotometric analysis; conditions: subsp. subtilis str. 168, 16 h, read-out: GI; method in brief: as §1
Pseudomonas aeruginosa [20] = experiment: Antibacterial activity against Pseudomonas aeruginosa PAO1 assessed as growth inhibition at 10 ug/ml after 16 hrs by spectrophotometric analysis; conditions: PAO1, 16 h, read-out: GI; method in brief: as §1
Staphylococcus aureus [21] = experiment: Antibacterial activity against Staphylococcus aureus RN4220 assessed as growth inhibition at 15 ug/ml after 16 hrs by spectrophotometric analysis; conditions: RN4220, 16 h, read-out: GI; method in brief: as §1
Escherichia coli [22] = experiment: Antibacterial activity against Escherichia coli DH5alpha assessed as growth inhibition at 2.5 ug/ml after 16 hrs by spectrophotometric method; conditions: DH5[alpha], read-out: GI; method in brief: as §1
Escherichia coli [23] = experiment: Antibacterial activity against Escherichia coli DH5alpha assessed as growth inhibition at 10 ug/ml after 16 hrs by spectrophotometric method; conditions: DH5[alpha], read-out: GI; method in brief: as §1
Escherichia coli [24] = experiment: Antibacterial activity against Escherichia coli DH5alpha assessed as growth inhibition at 5 ug/ml after 16 hrs by spectrophotometric method; conditions: DH5[alpha], read-out: GI; method in brief: as §1
Bacillus subtilis [25] = experiment: Antibacterial activity against Bacillus subtilis 168 assessed as growth inhibition at 40 ug/ml after 16 hrs by spectrophotometric analysis; conditions: subsp. subtilis str. 168, 16 h, read-out: GI; method in brief: as §1
Staphylococcus aureus [26] = experiment: Antibacterial activity against Staphylococcus aureus RN4220 assessed as growth inhibition at 50 ug/ml after 16 hrs by spectrophotometric analysis; conditions: RN4220, 16 h, read-out: GI; method in brief: as §1
Staphylococcus aureus [27] = experiment: Antibacterial activity against Staphylococcus aureus RN4220 assessed as growth inhibition at 200 ug/ml after 16 hrs by spectrophotometric analysis; conditions: RN4220, 16 h, read-out: GI; method in brief: as §1
Staphylococcus aureus [28] = experiment: Antibacterial activity against Staphylococcus aureus RN4220 assessed as growth inhibition at 100 ug/ml after 16 hrs by spectrophotometric analysis; conditions: RN4220, 16 h, read-out: GI; method in brief: as §1

For `Cc1ncc([N+](=O)[O-])n1CCOC(=O)CNC(=O)OCc1ccccc1`, the inhibition of growth at 75 µg/mL (Staphylococcus aureus [1]) was 0.33%, the inhibition of growth at 150 µg/mL (Staphylococcus aureus [2]) was 23.5% and the inhibition of growth at 50 µg/mL (Escherichia coli [3]) was 8.23%. The inhibition of growth at 75 µg/mL (Escherichia coli [4]) was 1.61%, the inhibition of growth at 300 µg/mL (Staphylococcus aureus [5]) was 23.6% and the inhibition of growth at 100 µg/mL (Escherichia coli [6]) was 6.59%.

Compound `Cc1ncc([N+](=O)[O-])n1CCOC(=O)[C@H](C)NC(=O)OCc1ccccc1` has an inhibition of growth at 75 µg/mL (Staphylococcus aureus [1]) of 8.86%, an inhibition of growth at 150 µg/mL (Staphylococcus aureus [2]) of 22.5% and an inhibition of growth at 50 µg/mL (Escherichia coli [3]) of 2.22%. The inhibition of growth at 75 µg/mL (Escherichia coli [4]) was 3.79%, the inhibition of growth at 300 µg/mL (Staphylococcus aureus [5]) was 45.9% and the inhibition of growth at 100 µg/mL (Escherichia coli [6]) was 8.28%.

In the case of `Cc1ncc([N+](=O)[O-])n1CCOC(=O)[C@@H](NC(=O)OCc1ccccc1)C(C)C`, the inhibition of growth at 75 µg/mL (Staphylococcus aureus [1]) was -7.76%, the inhibition of growth at 150 µg/mL (Staphylococcus aureus [2]) was -7.76% and the inhibition of growth at 50 µg/mL (Escherichia coli [3]) was 3.28%. It also gave an inhibition of growth at 75 µg/mL (Escherichia coli [4]) of 3.26%, an inhibition of growth at 300 µg/mL (Staphylococcus aureus [5]) of 13.7% and an inhibition of growth at 100 µg/mL (Escherichia coli [6]) of 4.47%.

`Cc1ncc([N+](=O)[O-])n1CCOC(=O)[C@H](Cc1ccccc1)NC(=O)OCc1ccccc1` showed an inhibition of growth at 75 µg/mL (Staphylococcus aureus [1]) of -0.03%, an inhibition of growth at 150 µg/mL (Staphylococcus aureus [2]) of 6.66% and an inhibition of growth at 50 µg/mL (Escherichia coli [3]) of 4.44%. The inhibition of growth at 75 µg/mL (Escherichia coli [4]) was 5.73%, the inhibition of growth at 300 µg/mL (Staphylococcus aureus [5]) was 20.5% and the inhibition of growth at 100 µg/mL (Escherichia coli [6]) was 7.7%.

`Cc1ncc([N+](=O)[O-])n1CCOC(=O)[C@H](CCCCNC(=O)OCc1ccccc1)NC(=O)OCc1ccccc1` showed an inhibition of growth at 75 µg/mL (Staphylococcus aureus [1]) of -2.96%, an inhibition of growth at 150 µg/mL (Staphylococcus aureus [2]) of 22.3% and an inhibition of growth at 50 µg/mL (Escherichia coli [3]) of 51.9%. It also gave an inhibition of growth at 75 µg/mL (Escherichia coli [4]) of 62.5%, an inhibition of growth at 300 µg/mL (Staphylococcus aureus [5]) of 68% and an inhibition of growth at 100 µg/mL (Escherichia coli [6]) of 70%.

`C[C@H](NC(=O)OCc1ccccc1)C(=O)Nc1ccc(S(=O)(=O)Nc2ncccn2)cc1` showed an inhibition of growth at 120 µg/mL (Staphylococcus aureus [7]) of -9.38%, an inhibition of growth at 240 µg/mL (Staphylococcus aureus [8]) of 1.07% and an inhibition of growth at 50 µg/mL (Escherichia coli [3]) of -0.61%. For the same compound, the inhibition of growth at 75 µg/mL (Escherichia coli [4]) was -0.65%, the inhibition of growth at 60 µg/mL (Staphylococcus aureus [9]) was -9.96% and the inhibition of growth at 40 µg/mL (Escherichia coli [10]) was 2.13%.

`Cc1ncc([N+](=O)[O-])n1CCO` [METRONIDAZOLE] gave an inhibition of growth at 75 µg/mL (Staphylococcus aureus [1]) of -14.3%, an inhibition of growth at 150 µg/mL (Staphylococcus aureus [2]) of -9.9% and an inhibition of growth at 50 µg/mL (Escherichia coli [3]) of 6.64%. For the same compound, the inhibition of growth at 75 µg/mL (Escherichia coli [4]) was 8.2%, the inhibition of growth at 300 µg/mL (Staphylococcus aureus [5]) was 16.4% and the inhibition of growth at 100 µg/mL (Escherichia coli [6]) was 15%.

With `CCn1cc(C(=O)O)c(=O)c2cc(F)c(N3CCNCC3)cc21` [NORFLOXACIN] the inhibition of growth at 30 µg/mL (Staphylococcus aureus [11]) was 73.5%, the inhibition of growth at 0.75 µg/mL (Escherichia coli [12]) was 55.3% and the inhibition of growth at 20 µg/mL (Bacillus subtilis [13]) was 92.2%. The inhibition of growth at 3 µg/mL (Escherichia coli [14]) was 80.8%, the inhibition of growth at 40 µg/mL (Pseudomonas aeruginosa [15]) was 89.1% and the inhibition of growth at 10 µg/mL (Bacillus subtilis [16]) was 91.9%. It also gave an inhibition of growth at 20 µg/mL (Pseudomonas aeruginosa [17]) of 90.5%, an inhibition of growth at 1.5 µg/mL (Escherichia coli [18]) of 72.8% and an inhibition of growth at 5 µg/mL (Bacillus subtilis [19]) of 90.7%. The inhibition of growth at 60 µg/mL (Staphylococcus aureus [9]) was 81%, the inhibition of growth at 10 µg/mL (Pseudomonas aeruginosa [20]) was 81.1% and the inhibition of growth at 15 µg/mL (Staphylococcus aureus [21]) was 63.9%.

Work on `CCn1cc(C(=O)O)c(=O)c2cnc(N3CCNCC3)nc21` [PIPEMIDIC ACID] yielded an inhibition of growth at 20 µg/mL (Bacillus subtilis [13]) of 26%, an inhibition of growth at 2.5 µg/mL (Escherichia coli [22]) of -13% and an inhibition of growth at 10 µg/mL (Escherichia coli [23]) of 7.89%. It also gave an inhibition of growth at 5 µg/mL (Escherichia coli [24]) of -9.68%, an inhibition of growth at 40 µg/mL (Bacillus subtilis [25]) of 79.8% and an inhibition of growth at 10 µg/mL (Bacillus subtilis [16]) of 18.2%. For the same compound, the inhibition of growth at 50 µg/mL (Staphylococcus aureus [26]) was 26.2%, the inhibition of growth at 200 µg/mL (Staphylococcus aureus [27]) was 61.8% and the inhibition of growth at 100 µg/mL (Staphylococcus aureus [28]) was 44.4%.

Source: ChEMBL document CHEMBL3232791, “Synthesis and antibacterial evaluation of amino acid-antibiotic conjugates” (2014)
